# High-throughput results (PubChem BioAssay)
# A3G deaminase: APOBEC3G (human) deaminase inhibition. inhibition, % at 20 µM. Q9HC16. recombinant A3G, ssDNA deamination FAM/TAMRA fluorescence. 0.28% of 330,000 active;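 active means inhibition of at least 40% at 20 µM, with no more than 30% in the related APOBEC3A deaminase screen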;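 further: plate controls were DMSO wells with A3G for no effect and wells lacking A3G enzyme for full effect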
# M18AAP inhibitor: blocks P. falciparum M18 aspartyl aminopeptidase; recombinant PfM18AAP, H-Glu-NHMec fluorogenic cleavage; inhibition, % at 7.35 µM; 1.2% of 290,000 active; AID 1822;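 active means inhibition above the campaign mean inhibition over all tested compounds plus 3 SD, cut at about 28% in these data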;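 further: 0% = plate median of test compound wells and 100% = 2 mM ZnCl2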
# A3A deaminase: blocks human APOBEC3A ssDNA deamination | P31941 | recombinant A3A, FAM/TAMRA ssDNA deamination fluorescence | inhibition, % at 20 µM | 0.41% of 330,000 active;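 active means at least 40% inhibition at 20 µM here, with at most 30% in a related deaminase screen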;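 further: plate controls were A3A with DMSO for no effect and wells lacking A3A enzyme for full effect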
# HKDC1 inh: inhibitors of human hexokinase HKDC1. recombinant HKDC1, G6PDH/diaphorase resazurin coupled fluorescence. Q2TB90. inhibition, % at 20 µM. 0.16% of 340,000 active;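 active means inhibition above about 35% when tested at 20 µM, limit read from the data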;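 further: plate controls were DMSO wells with enzyme for no effect and DMSO wells lacking enzyme for full effect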
# Target sequence (Q2TB90 whole entry, looked up): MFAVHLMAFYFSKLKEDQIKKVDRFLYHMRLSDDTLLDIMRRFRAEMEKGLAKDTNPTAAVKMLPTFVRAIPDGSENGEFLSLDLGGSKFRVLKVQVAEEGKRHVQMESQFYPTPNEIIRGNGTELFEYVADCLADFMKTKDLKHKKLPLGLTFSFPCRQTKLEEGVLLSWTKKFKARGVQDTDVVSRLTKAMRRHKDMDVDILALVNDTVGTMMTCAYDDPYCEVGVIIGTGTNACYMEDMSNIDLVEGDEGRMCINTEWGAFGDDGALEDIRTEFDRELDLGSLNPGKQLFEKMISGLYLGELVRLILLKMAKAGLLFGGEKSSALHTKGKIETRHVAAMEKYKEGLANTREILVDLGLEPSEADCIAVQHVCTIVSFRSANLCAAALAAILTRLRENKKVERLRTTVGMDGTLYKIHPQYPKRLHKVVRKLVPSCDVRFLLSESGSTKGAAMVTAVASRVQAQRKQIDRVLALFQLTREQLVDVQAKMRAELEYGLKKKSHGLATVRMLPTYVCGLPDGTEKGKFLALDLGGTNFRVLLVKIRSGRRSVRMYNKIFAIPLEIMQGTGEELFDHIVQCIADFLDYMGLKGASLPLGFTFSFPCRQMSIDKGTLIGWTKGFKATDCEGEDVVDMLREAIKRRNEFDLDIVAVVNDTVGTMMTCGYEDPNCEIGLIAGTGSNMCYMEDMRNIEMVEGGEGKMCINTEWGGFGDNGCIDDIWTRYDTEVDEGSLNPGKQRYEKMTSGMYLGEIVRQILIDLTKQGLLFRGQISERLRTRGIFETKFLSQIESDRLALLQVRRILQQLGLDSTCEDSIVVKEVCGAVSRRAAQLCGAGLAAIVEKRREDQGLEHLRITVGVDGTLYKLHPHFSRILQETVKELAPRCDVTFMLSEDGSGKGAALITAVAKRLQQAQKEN
#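 Test system: recombinant HKDC1 (HK5) hexokinase enzyme, produced in-house / Doses: 20 µM test compound, 1% DMSO / Timing: 90 min, room temperature / Detection: G6PDH/diaphorase-coupled fluorescence, 1 mM NADP, 100 µM resazurin, 525/613 nm / Control set: DMSO wells with and without enzyme mix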
# SUMO HTRF inh: blocks human SUMOylation mediated by UBC9; 0.36% of 290,000 active; HTRF SUMOylation assay, SAE1/SAE2 + UBC9, in vitro; P63279; inhibition, % at 35 µM; AID 2006; in the data active means inhibition above about 50%, passing the limit was not always enough
# PfG6PD inh: PfG6PD (Plasmodium falciparum) enzyme inhibition. PfGluPho enzyme, NADPH resazurin-diaphorase fluorescence. inhibition, % at 20 µM. 0.78% of 350,000 active. AID 504690;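 active means inhibition reaching at least a set limit at 20 µM in the primary screen, cut at about 59% in these data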;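 further: 0% = DMSO wells with substrate and 100% = DMSO wells lacking glucose-6-phosphate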
# * marks the source's active call; other numbers are inactive results; / = no result given. In the library only some 2.4% were active in any assay of this set; here they are far more common.
SMILES,A3G deaminase,M18AAP inhibitor,A3A deaminase,HKDC1 inh,SUMO HTRF inh,PfG6PD inh
NC(=O)CC(NC(=O)Cc1cccc2ccccc12)c1ccc(NCCc2ccccc2F)c([N+](=O)[O-])c1 (stereo not given),-7,/,-4,0,50*,-10
O=C(c1ccc2nc(-c3ccco3)c(-c3ccco3)nc2c1)N1CCN(c2ccccc2)CC1,11,15,13,3,73*,21
CCC1CCc2c(sc(N)c2C(N)=O)C1 (stereo not given),-1,23,-2,6,/,41
NC(=O)CC(NC(=O)Cc1cccc2ccccc12)c1ccc(NC2CCCCCC2)c([N+](=O)[O-])c1 (stereo not given),-5,/,-3,-8,61*,4
Cc1cccc(N(Cc2cc3ccc(C)cc3[nH]c2=O)C(=O)c2ccco2)c1,-4,-13,2,15,-2,11
Cc1cc(O)c(C(=O)/C=C/c2cccc([N+](=O)[O-])c2)c(=O)o1,9,9,8,10,29,-5
CCCCOC(=O)n1c(=O)oc2ccc(S(=O)(=O)N3CCCCC3)cc21,-1,-6,3,2,24,-16
CCC(NC(=O)Cc1c(C)c2c(cc(C)c3c(C)c(C)oc32)oc1=O)C(=O)O (stereo not given),-7,-2,-5,4,54*,-10
O=S(=O)(c1ccc(NC(=S)NC2CCCC2)cc1)N1CCCC1,-1,-1,-2,-5,4,2
Cc1ccc(NC(=O)CSc2nnc(-c3ccco3)c(-c3ccco3)n2)cc1,59,-2,83,9,59,46
C[C@@H]1CN=C2N(CCNC(=O)CCC3CCCCC3)[C@H](Cc3ccc(O)cc3)CN21,1,1,2,-7,74,5
C#CCOCCOCCOCCNc1nc(N2CCN(C(=O)CCCCCCCCCCNC(=O)[C@H](CCCCN)n3cc(C)nn3)CC2)nc(N2CCN(C(=O)CCCCCCCCCCNC(=O)[C@H](CCCN=C(N)N)n3cc(C[C@@H](C)CC)nn3)CC2)n1,1,/,1,1,/,60*
O=C(CCCN1C(=O)/C(=C/c2ccco2)SC1=S)Nc1cccc(C(=O)O)c1,88,-8,95,5,64*,-1
CNCCOc1ccc(Cl)c(Cl)c1,-5,-7,-3,-2,7,3
O=C(N/N=C/c1ccncc1)c1cccc(S(=O)(=O)Nc2ccc(Cl)cc2)c1,-6,33*,-2,12,23,-5
CCc1nc2ccc(C(=O)N3CCN(c4ccccc4)CC3)cc2nc1CC,-9,-4,-6,-2,9,9
COc1ccc(NC(=O)c2sc3nc(N4CCOCC4)c4c(c3c2N)CC(C)(C)OC4)c(OC)c1,-8,31*,-5,2,7,8
COCCN1C(=O)N[C@@H](c2cccc(C(F)(F)F)c2)[C@H](C(C)=O)[C@H]1C,-7,/,3,-2,/,-2
COc1cc(N2CCCC2)c(OC)cc1/C=C1/NC(=S)NC1=O,5,28*,2,10,16,35
CN1C(=O)Cc2cc(S(=O)(=O)Nc3ccc(Cl)cc3)ccc21,-2,29*,2,4,23,-9
N#CC1=C(N)C(C#N)(C#N)[C@H](c2ccoc2)[C@H]2CN(Cc3ccccc3)CC=C12,-6,16,-3,14,62*,-3
Cc1ccc(-n2c(Cc3cccn3C)nnc2SCC(=O)Nc2ccc3c(c2)OCO3)cc1,-5,9,-2,-8,5,9
CCC(=O)N1CCc2cc(S(=O)(=O)CCC(=O)NCCc3ccc(S(N)(=O)=O)cc3)ccc21,1,-2,1,-5,14,0
COc1ccc(OC)c(NC(=O)c2cc(S(=O)(=O)NCc3ccco3)ccc2F)c1,-2,7,1,-5,2,-3
CC1=NN(c2ccccc2)C(=O)C1C=Nc1ccc(N(C)C)cc1 (stereo not given),-6,31*,-6,9,6,36
Cc1cc(/C=N/NC(=O)c2cc3ccccc3o2)c(C)n1C,-8,30*,-6,0,13,18
Oc1cccc(/C=N/NC(=S)NCCN2CCOCC2)c1O,2,29*,-2,4,-33,-14
CC(C)(C)OC(=O)N1Cc2ccccc2C[C@H]1C(=O)NCC(=O)NC1CCCC1,-1,-7,-1,-5,23,4
